From ChEMBL document CHEMBL1145166, “Dipeptides as effective prodrugs of the unnatural amino acid (+)-2-aminobicyclo[3.1.0]hexane-2,6-dicarboxylic acid (LY354740), a selective group II metabotropic glutamate receptor agonist” (J Med Chem, 2005)

What was measured:
[1] = Plasma concentration of LY-354740 in rats after oral administration of compound at a dose of 5 mg equiv 1/kg at 0.5 hr; type: ADME; conditions: rat
Procedure, shortened: (§1)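 Male Fischer 344 rats (190–250 g), fasted overnight, food returned ~4 h postdose; single oral dose of prodrug molar-equivalent to 5 mg/kg parent, in pH 2.5 20 mM KHPO₄. Blood drawn at 0.5, 1 and 3 h; plasma stored at –20 °C or below until analysis. Three plasma samples per time point; parent and prodrug measured.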

[2] = Plasma concentration of LY-354740 in rats after oral administration of compound at a dose of 5 mg equiv 1/kg at 3 hr; type: ADME; conditions: rat; procedure, shortened: as §1
[3] = Area under concentration of compound in rats at a dose of 5 mg equiv 1/kg; type: ADME; conditions: rat, in vivo; procedure, shortened: as §1
[4] = Plasma concentration of LY-354740 in rats after oral administration of compound at a dose of 5 mg equiv 1/kg at 1 hr; type: ADME; conditions: rat; procedure, shortened: as §1
[5] = Plasma concentration of the prodrug and LY-354740 against the metabotropic glutamate receptor in rats after an oral dose of corresponding prodrug in 5 mg equiv 1/kg at 3 houre; type: ADME; conditions: rat; procedure, shortened: as §1
Caco-2 = experiment: Inhibition of radiolabeled glycylsarcosine (Gly-Sar) uptake into Caco-2 cells done for 15 min at 37 degree C with compound; type: functional, cell-based; conditions: Homo sapiens, Caco-2, 0.25 h
[6] = Inhibition of radiolabeled glycylsarcosine (Gly-Sar) uptake into chinese hamster ovary cells transfected with human PepT1 (CHO/hPepT1) done for 5-20 min at 37 degree C with compound; type: functional, cell-based; conditions: Cricetulus griseus
Rattus norvegicus [7] = experiment: Onset of suppression of startle of compound in rat fear-potentiated startle assay at an oral dose of 0.01 and 0.1 mg/kg; type: functional
Procedure, shortened: (§2)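 Fed rats dosed orally. Three-day protocol: day 1 baseline startle (30 × 120 dB), groups of n = 8. Day 2 conditioning: 10 light (5 s)–shock (0.5 mA, 500 ms) pairings. Day 3, 24 h later: 20 noise-alone and 20 light+noise trials. Compound given at set pretreatment times before testing. Diazepam 0.6 mg/kg ip, 30 min pre-test, as positive control. MED = lowest dose with p < 0.05 versus control.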

Rattus norvegicus [8] = experiment: Duration of suppression of compound in rat fear-potentiated startle assay at an oral dose of 0.1 mg/kg; type: functional; procedure, shortened: as §2
Rattus norvegicus [9] = experiment: Minimally effective dose for suppression of startle in rat fear-potentiated startle assay, p.o.; type: functional; conditions: po, read-out: MED; procedure, shortened: as §2
Rattus norvegicus [10] = experiment: Duration of suppression of compound in rat fear-potentiated startle assay at an oral dose of 0.01 mg/kg; Range = 4-8 h; type: functional; procedure, shortened: as §2
[11] = molecular target: Metabotropic glutamate receptor 3 (Homo sapiens, UniProt Q14832); experiment: Inhibition of [3H]LY-341,495 binding to recombinant human mGlu3 receptors
Chain of Metabotropic glutamate receptor 3 (Q14832 whole entry): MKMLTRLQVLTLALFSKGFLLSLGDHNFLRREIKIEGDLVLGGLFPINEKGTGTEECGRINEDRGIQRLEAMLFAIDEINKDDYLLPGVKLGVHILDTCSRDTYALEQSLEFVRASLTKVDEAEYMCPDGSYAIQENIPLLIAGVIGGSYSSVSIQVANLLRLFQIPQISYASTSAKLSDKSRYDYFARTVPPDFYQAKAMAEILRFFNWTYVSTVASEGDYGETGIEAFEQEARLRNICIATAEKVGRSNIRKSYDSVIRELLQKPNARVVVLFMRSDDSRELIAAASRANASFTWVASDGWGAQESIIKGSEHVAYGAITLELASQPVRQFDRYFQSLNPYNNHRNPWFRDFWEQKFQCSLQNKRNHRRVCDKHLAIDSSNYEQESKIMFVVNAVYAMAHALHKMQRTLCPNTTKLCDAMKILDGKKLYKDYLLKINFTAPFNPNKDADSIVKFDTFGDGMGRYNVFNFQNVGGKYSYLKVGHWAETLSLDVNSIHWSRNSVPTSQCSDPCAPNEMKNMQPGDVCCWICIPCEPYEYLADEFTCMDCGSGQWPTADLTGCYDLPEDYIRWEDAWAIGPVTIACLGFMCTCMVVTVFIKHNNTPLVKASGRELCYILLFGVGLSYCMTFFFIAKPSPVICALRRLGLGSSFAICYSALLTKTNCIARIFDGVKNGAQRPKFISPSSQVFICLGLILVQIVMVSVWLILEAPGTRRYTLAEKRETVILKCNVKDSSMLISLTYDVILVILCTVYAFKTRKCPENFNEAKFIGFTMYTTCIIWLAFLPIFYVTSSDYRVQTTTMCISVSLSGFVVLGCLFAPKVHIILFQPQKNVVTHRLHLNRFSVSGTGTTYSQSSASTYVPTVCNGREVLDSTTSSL

[12] = molecular target: Metabotropic glutamate receptor 2 (Rattus norvegicus, UniProt P31421); experiment: Inhibition of [3H]LY-341,495 binding to mGlu2 receptors of rat brain
Chain of Metabotropic glutamate receptor 2 (Rattus norvegicus, UniProt P31421) (P31421 whole entry): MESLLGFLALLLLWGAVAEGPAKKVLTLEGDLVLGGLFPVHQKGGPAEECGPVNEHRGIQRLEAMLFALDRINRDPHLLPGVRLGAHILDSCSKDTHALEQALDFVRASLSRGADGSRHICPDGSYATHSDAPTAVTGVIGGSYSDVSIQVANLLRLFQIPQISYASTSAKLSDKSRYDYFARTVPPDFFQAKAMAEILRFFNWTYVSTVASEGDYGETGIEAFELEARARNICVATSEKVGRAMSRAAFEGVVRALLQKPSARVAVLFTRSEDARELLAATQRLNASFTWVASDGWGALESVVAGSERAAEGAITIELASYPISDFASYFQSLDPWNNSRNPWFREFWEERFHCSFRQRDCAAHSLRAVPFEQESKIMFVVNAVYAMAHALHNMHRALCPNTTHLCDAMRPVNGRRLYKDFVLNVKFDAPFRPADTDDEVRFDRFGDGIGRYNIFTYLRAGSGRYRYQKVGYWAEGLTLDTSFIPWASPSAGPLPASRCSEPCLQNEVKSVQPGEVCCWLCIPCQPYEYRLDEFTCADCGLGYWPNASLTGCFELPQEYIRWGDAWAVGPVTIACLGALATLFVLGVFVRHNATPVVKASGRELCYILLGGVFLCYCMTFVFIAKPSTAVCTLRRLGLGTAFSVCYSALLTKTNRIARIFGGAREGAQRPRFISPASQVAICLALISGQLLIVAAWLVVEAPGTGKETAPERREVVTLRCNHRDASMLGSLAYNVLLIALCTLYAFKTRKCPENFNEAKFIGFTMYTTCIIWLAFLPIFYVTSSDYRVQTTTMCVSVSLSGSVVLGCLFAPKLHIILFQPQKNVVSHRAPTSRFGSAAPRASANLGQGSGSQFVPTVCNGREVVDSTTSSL

[13] = molecular target: Metabotropic glutamate receptor 2 (Homo sapiens, UniProt Q14416); experiment: Inhibition of [3H]LY-341,495 binding to recombinant human mGlu2 receptors
Chain of Metabotropic glutamate receptor 2 (Homo sapiens, UniProt Q14416) (Q14416 whole entry): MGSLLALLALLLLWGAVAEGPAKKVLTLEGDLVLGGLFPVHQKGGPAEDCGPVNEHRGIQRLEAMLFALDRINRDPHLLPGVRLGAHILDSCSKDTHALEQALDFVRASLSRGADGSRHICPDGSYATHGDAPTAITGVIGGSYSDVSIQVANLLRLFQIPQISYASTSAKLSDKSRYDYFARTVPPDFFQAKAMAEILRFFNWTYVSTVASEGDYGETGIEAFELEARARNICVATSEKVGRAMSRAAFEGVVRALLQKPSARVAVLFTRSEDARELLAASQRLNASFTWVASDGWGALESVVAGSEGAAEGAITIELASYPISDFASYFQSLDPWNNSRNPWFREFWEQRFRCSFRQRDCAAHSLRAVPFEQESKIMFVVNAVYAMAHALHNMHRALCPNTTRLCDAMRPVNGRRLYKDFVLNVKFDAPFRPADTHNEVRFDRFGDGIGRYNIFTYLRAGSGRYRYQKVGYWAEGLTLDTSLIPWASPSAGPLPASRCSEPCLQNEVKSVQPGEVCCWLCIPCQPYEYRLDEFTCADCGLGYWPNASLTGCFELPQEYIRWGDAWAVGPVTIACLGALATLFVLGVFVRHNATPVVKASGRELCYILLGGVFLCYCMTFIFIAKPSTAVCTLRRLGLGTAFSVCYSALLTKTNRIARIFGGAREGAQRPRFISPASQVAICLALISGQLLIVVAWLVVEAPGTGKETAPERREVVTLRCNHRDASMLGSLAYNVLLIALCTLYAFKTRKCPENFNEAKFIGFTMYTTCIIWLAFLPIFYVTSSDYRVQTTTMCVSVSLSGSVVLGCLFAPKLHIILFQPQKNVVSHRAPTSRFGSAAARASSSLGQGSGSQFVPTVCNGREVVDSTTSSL

Rattus norvegicus [14] = experiment: Onset of suppression of startle of compound in rat fear-potentiated startle assay at an oral dose of 3.0 mg/kg; type: functional
Rattus norvegicus [15] = experiment: Minimally effective dose for suppression of startle in rat fear-potentiated startle assay, p.o.; Range = 0.3-3.0 mg/kg; type: functional; conditions: po, read-out: MED
Rattus norvegicus [16] = experiment: Duration of suppression of compound in rat fear-potentiated startle assay at an oral dose of 3.0 mg/kg; Range = 8-24 h; type: functional

| Plasma concentration [1] [µg/mL] | Plasma concentration [2] [µg/mL] | Plasma concentration [4] [µg/mL] | IC50 (Caco-2) [µM] | IC50 [6] [µM] | SMILES | further results |
| --- | --- | --- | --- | --- | --- | --- |
| 0.602 | 0.889 | 0.808 | – | – | CSCC[C@H](NC(=O)[C@]1(N)CC[C@H]2[C@H](C(=O)O)[C@H]21)C(=O)O | AUC [3]: 16.6 µg·h/mL |
| 0.036 | 0.053 | – | – | – | N[C@@]1(C(=O)N[C@@H](CO)C(=O)O)CC[C@H]2[C@H](C(=O)O)[C@H]21 | – |
| 0.319 | – | 0.455 | – | – | Cl.O=C(O)[C@H]1[C@@H]2CC[C@@](NC(=O)[C@@H]3CCCN3)(C(=O)O)[C@@H]21 | Plasma concentration [5]: 0.67 µg/mL |
| 0.081 | 0.525 | 0.191 | > 10000 | 6660 | C[C@@H](N)C(=O)N[C@@]1(C(=O)O)CC[C@H]2[C@H](C(=O)O)[C@H]21.Cl | – |
| 0.02 | 0.01 | 0.045 | 2680 | 1540 | N[C@@]1(C(=O)N[C@@H](Cc2ccccc2)C(=O)O)CC[C@H]2[C@H](C(=O)O)[C@H]21 | AUC [3]: 11.4 µg·h/mL |
| 0.03 | 0.124 | 0.044 | – | – | N[C@@]1(C(=O)N[C@@H](Cc2ccc(O)cc2)C(=O)O)CC[C@H]2[C@H](C(=O)O)[C@H]21 | – |
| 0.044 | 0.055 | 0.026 | 3050 | 1340 | CC(C)C[C@H](NC(=O)[C@]1(NC(=O)[C@H](C)N)CCC2C1[C@H]2C(=O)O)C(=O)O (stereo not given in full) | – |
| 3.62 | 0.734 | 1.554 | 7290 | 2880 | C[C@H](N)C(=O)N[C@@H](C)C(=O)N[C@@]1(C(=O)O)CC[C@H]2[C@H](C(=O)O)[C@H]21.Cl | – |
| 3.732 | 1.77 | 3.381 | 300 | 120 | C[C@H](N)C(=O)N[C@@]1(C(=O)O)CC[C@H]2[C@H](C(=O)O)[C@H]21.Cl [TALAGLUMETAD HYDROCHLORIDE] | Onset (Rattus norvegicus [7]): <=1 hr; Duration (Rattus norvegicus [8]): >=24 hr; minimal effective dose (Rattus norvegicus [9]): 0.01 mg/kg; Duration (Rattus norvegicus [10]): 8 h; Ki [11]: > 10 µM; Ki [12]: > 10 µM; Ki [13]: > 10 µM; AUC [3]: 0 µg·h/mL |
| 0.074 | 0.246 | 0.147 | – | – | Cl.NCCCC[C@H](N)C(=O)N[C@@]1(C(=O)O)CC[C@H]2[C@H](C(=O)O)[C@H]21 | – |
| 2.387 | 1.136 | 2.124 | – | – | CC(C)[C@H](N)C(=O)N[C@@]1(C(=O)O)CC[C@H]2[C@H](C(=O)O)[C@H]21.Cl | – |
| 4.488 | 1.152 | 4.323 | 5010 | 1430 | CC(C)C[C@H](N)C(=O)N[C@@]1(C(=O)O)CC[C@H]2[C@H](C(=O)O)[C@H]21.Cl | AUC [3]: 0 µg·h/mL |
| 1.478 | 0.877 | 0.894 | 6310 | 1700 | CC(C)C[C@@H](N)C(=O)N[C@@]1(C(=O)O)CC[C@H]2[C@H](C(=O)O)[C@H]21.Cl | – |
| 1.71 | 1.274 | 2.763 | 420 | 520 | Cl.N[C@@H](Cc1ccccc1)C(=O)N[C@@]1(C(=O)O)CC[C@H]2[C@H](C(=O)O)[C@H]21 | AUC [3]: 0.194 µg·h/mL |
| 0.45 | 0.919 | 0.798 | > 10000 | 620 | CC(C)C[C@H](NC(=O)[C@]1(N)CC[C@H]2[C@H](C(=O)O)[C@H]21)C(=O)O | AUC [3]: 21.3 µg·h/mL |
| 1.915 | – | 2.163 | – | – | Cl.N[C@@H](Cc1ccc(O)cc1)C(=O)N[C@@]1(C(=O)O)CC[C@H]2[C@H](C(=O)O)[C@H]21 | – |
| 1.497 | – | 1.365 | – | – | Cl.N[C@@H](CO)C(=O)N[C@@]1(C(=O)O)CC[C@H]2[C@H](C(=O)O)[C@H]21 | – |
| – | – | – | > 10000 | > 19000 | N[C@@]1(C(=O)O)CC[C@H]2[C@H](C(=O)O)[C@H]21 | Onset (Rattus norvegicus [14]): <=1 hr; minimal effective dose (Rattus norvegicus [15]): 3 mg/kg; Ki [11]: 0.126 µM; Duration (Rattus norvegicus [16]): 24 h; Ki [13]: 0.0847 µM |
| 3.72 | – | 2.107 | – | – | CSCC[C@H](N)C(=O)N[C@@]1(C(=O)O)CC[C@H]2[C@H](C(=O)O)[C@H]21.Cl | – |
| 0.019 | – | – | – | – | N[C@@]1(C(=O)NCC(=O)O)CC[C@H]2[C@H](C(=O)O)[C@H]21 | – |
| 2.009 | 2.032 | 1.457 | – | – | CC[C@H](C)[C@H](N)C(=O)N[C@@]1(C(=O)O)CC[C@H]2[C@H](C(=O)O)[C@H]21.Cl | – |
| 0.018 | 0.02 | 0.034 | – | – | CC[C@H](C)[C@H](NC(=O)[C@]1(N)CC[C@H]2[C@H](C(=O)O)[C@H]21)C(=O)O | – |
| 0.01 | 0.01 | 0.017 | – | – | CC(C)[C@H](NC(=O)[C@]1(N)CC[C@H]2[C@H](C(=O)O)[C@H]21)C(=O)O | – |
| 1.707 | – | 1.992 | – | – | Cl.NCC(=O)N[C@@]1(C(=O)O)CC[C@H]2[C@H](C(=O)O)[C@H]21 | – |
